According to ChEMBL document CHEMBL3994644, “Discovery of AAT-008, a novel, potent, and selective prostaglandin EP4 receptor antagonist” (Bioorg Med Chem Lett, 2017):

Key:
[1] = molecular target: T1, Prostaglandin E2 receptor EP4 subtype (Homo sapiens, UniProt P35408); experiment: Antagonist activity at human EP4 receptor expressed in HEK293 cells assessed as inhibition of PGE2-induced cAMP level by HTS assay; assay type: functional, cell-based
[2] = molecular target: T2, Prostaglandin E2 receptor EP3 subtype (Homo sapiens, UniProt P43115); experiment: Antagonist activity at human EP3 receptor
T2 sequence (P43115 whole entry): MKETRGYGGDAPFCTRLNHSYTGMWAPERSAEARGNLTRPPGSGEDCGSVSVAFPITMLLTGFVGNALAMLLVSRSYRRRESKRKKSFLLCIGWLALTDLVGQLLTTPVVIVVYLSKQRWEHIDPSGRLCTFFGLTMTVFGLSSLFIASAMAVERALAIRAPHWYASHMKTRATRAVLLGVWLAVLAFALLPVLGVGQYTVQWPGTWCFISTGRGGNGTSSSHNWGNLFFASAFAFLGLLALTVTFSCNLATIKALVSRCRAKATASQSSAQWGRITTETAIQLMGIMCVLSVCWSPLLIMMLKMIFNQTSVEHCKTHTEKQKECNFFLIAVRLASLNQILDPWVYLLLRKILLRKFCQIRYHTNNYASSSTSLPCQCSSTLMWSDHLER

[3] = molecular target: T3, Prostaglandin E2 receptor EP1 subtype (Homo sapiens, UniProt P34995); experiment: Antagonist activity at human EP1 receptor
T3 sequence (P34995 whole entry): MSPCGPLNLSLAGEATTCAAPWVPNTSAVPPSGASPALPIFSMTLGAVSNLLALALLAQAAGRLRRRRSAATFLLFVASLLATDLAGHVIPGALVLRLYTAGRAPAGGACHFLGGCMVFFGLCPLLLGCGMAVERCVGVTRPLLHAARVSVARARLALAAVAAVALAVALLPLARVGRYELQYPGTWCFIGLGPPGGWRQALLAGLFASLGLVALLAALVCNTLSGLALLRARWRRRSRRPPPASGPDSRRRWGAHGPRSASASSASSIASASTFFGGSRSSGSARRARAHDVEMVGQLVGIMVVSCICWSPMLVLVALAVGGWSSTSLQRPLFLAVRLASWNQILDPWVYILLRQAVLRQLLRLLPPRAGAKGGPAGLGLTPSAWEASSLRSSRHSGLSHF

[4] = Apparent permeability from apical to basolateral side in human Caco2 cells; assay type: ADME, cell-based; details: Caco-2
Method in brief: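 Caco-2 monolayer permeability (Papp, apical to basolateral) was measured under constant pH, with the apical side at pH 6.5 and the basolateral side at pH 7.4.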

[5] = molecular target: T1, Prostaglandin E2 receptor EP4 subtype; experiment: Displacement of [3H]PGE from human EP4 receptor expressed in HEK293 cell membranes
Method in brief: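 Membrane binding assay using [3H]PGE2 with membranes from HEK-293 cells expressing human EP4. The value is expressed as Ki.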

[6] = molecular target: Prostaglandin E2 receptor EP2 subtype (Homo sapiens, UniProt P43116); experiment: Antagonist activity at human EP2 receptor
[7] = test system: Rattus norvegicus; experiment: Analgesic activity in po dosed rat assessed as inhibition of carrageenan-induced mechanical hyperalgesia measured at 1 hr post dose; assay type: functional; details: read-out: MED
Method in brief: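 Rats dosed orally. Mechanical hyperalgesia was induced with carrageenan and assessed 1 h post dose. The value is the minimum effective dose (MED, mg/kg PO).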

[8] = Half life in human liver microsomes; assay type: ADME, microsome
[9] = Solubility of the compound in pH 6.5 PBS; assay type: physicochemical
[10] = Genotoxicity in CHL cells after 72 hrs using acridine orange stain by fluorescence microscopic based micronucleus test; assay type: toxicity, cell-based, Cricetulus griseus; details: chinese hamster
[11] = Efflux ratio of apparent permeability in human Caco2 cells; assay type: ADME, cell-based; details: Caco-2
Method in brief: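 Caco-2 human colon carcinoma monolayers. Permeability measured in both directions (apical to basolateral and basolateral to apical) under constant pH: apical pH 6.5, basolateral pH 7.4. Efflux ratio taken as Papp B→A divided by Papp A→B.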

[12] = Apparent permeability from basolateral to apical side in human Caco2 cells; assay type: ADME, cell-based; details: Caco-2
Method in brief: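 Caco-2 permeability was measured basolateral to apical under the same pH conditions as the apical-to-basolateral direction (apical 6.5, basolateral 7.4). Efflux ratio was derived from the two directions.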

Sequence of Prostaglandin E2 receptor EP2 subtype (P43116 whole entry): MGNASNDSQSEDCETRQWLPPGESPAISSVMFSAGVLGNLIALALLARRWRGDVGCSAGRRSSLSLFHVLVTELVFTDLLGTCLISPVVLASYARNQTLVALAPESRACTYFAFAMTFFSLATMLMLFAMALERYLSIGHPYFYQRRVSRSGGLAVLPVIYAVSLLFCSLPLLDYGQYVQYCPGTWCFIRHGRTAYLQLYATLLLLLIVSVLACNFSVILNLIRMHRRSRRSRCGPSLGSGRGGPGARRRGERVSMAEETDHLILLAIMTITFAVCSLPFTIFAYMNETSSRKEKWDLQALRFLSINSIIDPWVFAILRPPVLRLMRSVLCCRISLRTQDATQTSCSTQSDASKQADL
T1 sequence (P35408 whole entry): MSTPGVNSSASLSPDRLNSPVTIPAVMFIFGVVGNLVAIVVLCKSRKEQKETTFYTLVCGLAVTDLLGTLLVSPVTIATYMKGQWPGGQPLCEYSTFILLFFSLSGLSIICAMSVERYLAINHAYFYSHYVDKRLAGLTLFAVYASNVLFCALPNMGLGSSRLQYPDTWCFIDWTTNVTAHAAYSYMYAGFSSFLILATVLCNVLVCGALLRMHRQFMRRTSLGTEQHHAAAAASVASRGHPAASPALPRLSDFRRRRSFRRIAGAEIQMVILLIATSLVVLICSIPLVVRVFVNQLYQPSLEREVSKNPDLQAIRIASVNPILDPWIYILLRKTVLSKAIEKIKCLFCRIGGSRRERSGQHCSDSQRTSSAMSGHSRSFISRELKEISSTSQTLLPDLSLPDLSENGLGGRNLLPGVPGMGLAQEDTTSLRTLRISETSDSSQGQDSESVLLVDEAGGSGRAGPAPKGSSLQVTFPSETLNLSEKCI

Structure (SMILES) | IC50 [1] | Papp A→B [4] | IC50 [5] | half-life [8] | other results
Cc1ccc(C(=O)NCc2ccc(C(=O)O)cc2)c(Oc2ccc(F)cc2)n1 | > 5000 nM | – | – | – | –
CCC(NC(=O)c1cc(F)cnc1Oc1ccc(F)cc1)c1ccc(C(=O)O)cc1 (racemic) | – | 20.1 ×10⁻⁶ cm/s | 181 nM | – | –
C[C@H](NC(=O)c1cc(Cl)cnc1Oc1ccc(F)c(F)c1)c1ccc(C(=O)O)cc1 | < 50 nM | – | – | – | –
O=C(O)c1ccc(CNC(=O)c2cc(Cl)cnc2Oc2ccc(F)cc2)cc1 | 254 nM | 20.1 ×10⁻⁶ cm/s | 37.9 nM | – | IC50 [2]: > 20000 nM; IC50 [3]: > 20000 nM; IC50 [6]: 1290 nM
CSc1cccc(Oc2ncc(Cl)cc2C(=O)N[C@@H](C)c2ccc(C(=O)O)cc2)c1 | 400 nM | – | – | – | –
C[C@H](NC(=O)c1cc(Cl)cnc1Oc1ccccc1Cl)c1ccc(C(=O)O)cc1 | 93.5 nM | – | – | – | –
C[C@H](NC(=O)c1cc(Cl)cnc1Oc1cccc(C(F)(F)F)c1)c1ccc(C(=O)O)cc1 | 60.4 nM | – | – | – | –
Cc1cnc(Oc2ccc(F)cc2)c(C(=O)NCc2ccc(C(=O)O)cc2)c1 | 2940 nM | – | – | – | –
O=C(O)c1ccc(CNC(=O)c2cccc(OCc3nc4cc(F)ccc4s3)c2)cc1 | 370 nM | – | – | > 2 h | solubility [9]: > 10 µM

The next lines start with results.

IC50 [1] | Papp A→B [4] | IC50 [5] | half-life [8] | Structure (SMILES) | other results
30.6 nM | 41.9 ×10⁻⁶ cm/s | 8.76 nM | > 2 h | C[C@H](NC(=O)c1cc(Cl)ccc1Oc1cccc(F)c1)c1ccc(C(=O)O)cc1 | Kb ([1]; read-out: pA2 (converted)): 1.26 nM; IC50 [2]: > 20000 nM; IC50 [3]: > 20000 nM; IC50 [6]: 1620 nM; minimal effective dose [7]: 10 mg/kg
137 nM | – | – | – | C[C@H](NC(=O)c1cc(Cl)cnc1Oc1cncc(Cl)c1)c1ccc(C(=O)O)cc1 | –
94.3 nM | – | – | – | C[C@H](NC(=O)c1cc(Cl)cnc1Oc1ccc(Cl)cc1)c1ccc(C(=O)O)cc1 | –
575 nM | 25.3 ×10⁻⁶ cm/s | 104 nM | > 2 h | O=C(O)c1ccc(CNC(=O)c2cc(F)cnc2Oc2ccc(F)cc2)cc1 | IC50 [2]: > 20000 nM; IC50 [3]: > 20000 nM; Ki [5]: 73 nM; IC50 [6]: > 20000 nM; solubility [9]: > 10 µM
61.4 nM | – | – | – | C[C@H](NC(=O)c1cc(Cl)cnc1Oc1ccccc1F)c1ccc(C(=O)O)cc1 | –
21.8 nM | – | 5.02 nM | > 2 h | C[C@H](NC(=O)c1cc(Cl)cnc1Oc1cccc(Cl)c1)c1ccc(C(=O)O)cc1 | –
36.2 nM | 0.644 ×10⁻⁶ cm/s | 13.4 nM | > 2 h | C[C@H](NC(=O)c1cc(Cl)cnc1Oc1cccc(C#N)c1)c1ccc(C(=O)O)cc1 | IC50 [2]: > 20000 nM; IC50 [3]: > 20000 nM; Activity [10]: Toxic; IC50 [6]: 3320 nM; efflux ratio [11]: 40; Papp B→A [12]: 25.8 ×10⁻⁶ cm/s
